In ChEMBL document CHEMBL3045289, “Molecular docking and three-dimensional quantitative structure-activity relationship studies on the binding modes of herbicidal 1-(substituted phenoxyacetoxy)alkylphosphonates to the E1 component of pyruvate dehydrogenase” (J Agric Food Chem, 2007):

Tested on: Cucumis sativus
Test: Herbicidal activity against Cucumis sativus (cucumber) seeds assessed as inhibition of cucumber root at 28 degC for 3 days with 10 hr of lighting and 14 h in the dark
Format: functional, organism-based
Outline: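 Compound dissolved in acetone with a drop of Tween 80, then diluted with water to the required concentrations. Five mL was applied to filter paper in Petri dishes, with 10 cucumber seeds pre-soaked in water for 6 h. Taproot length was read at 72 h as percent inhibition versus control. Three replicates at each of five or six concentrations; IC50 by log-probit regression.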

SMILES | IC50 [µM]
COP(=O)(OC)C(OC(=O)COc1ccc(Cl)cc1C)c1cccs1 (stereo not drawn) | 0.468
COP(=O)(OC)C(OC(=O)COc1ccc(Cl)cc1)c1ccccc1 (stereo not drawn) | 0.427
COP(=O)(O)C(OC(=O)COc1ccc(Cl)cc1Cl)c1ccc(Cl)cc1Cl (stereo not drawn) | 1.02
COP(=O)(OC)C(OC(=O)COc1c(Cl)cccc1Cl)c1ccco1 (stereo not drawn) | 324
COP(=O)(OC)C(OC(=O)COc1cccc(F)c1)c1ccccc1 (stereo not drawn) | 112
COP(=O)(OC)C(OC(=O)COc1c(Cl)cccc1Cl)c1ccccc1 (stereo not drawn) | 85.1
COP(=O)(OC)C(C)OC(=O)COc1c(Cl)cccc1Cl (stereo not drawn) | 100
COP(=O)(OC)C(OC(=O)COc1cccc(Cl)c1Cl)c1ccccc1 (stereo not drawn) | 229
COP(=O)(OC)C(OC(=O)COc1cccc(Cl)c1Cl)c1ccco1 (stereo not drawn) | 447
COP(=O)(OC)C(OC(=O)COc1cccc(C(F)(F)F)c1)c1cccc(Cl)c1 (stereo not drawn) | 14.5
COP(=O)(OC)C(OC(=O)COc1cc(C)ccc1Cl)c1cccs1 (stereo not drawn) | 51.3
COP(=O)(OC)C(OC(=O)COc1cccc(F)c1)c1ccco1 (stereo not drawn) | 67.6
COP(=O)(O)C(OC(=O)COc1ccc(Cl)cc1Cl)c1cccc([N+](=O)[O-])c1 (stereo not drawn) | 1.23
COP(=O)(OC)C(OC(=O)COc1cc(C)ccc1Cl)C(Cl)(Cl)Cl (stereo not drawn) | 75.9
COP(=O)(OC)C(OC(=O)COc1ccc(Cl)cc1)C(Cl)(Cl)Cl (stereo not drawn) | 0.724
COP(=O)(OC)C(OC(=O)COc1ccc(Cl)c(C)c1)c1cccs1 (stereo not drawn) | 2.34
COP(=O)(OC)C(OC(=O)COc1ccc(Cl)c(C)c1)c1ccccc1 (stereo not drawn) | 2.57
COP(=O)(OC)C(OC(=O)COc1ccc(Cl)c(C)c1)c1ccco1 (stereo not drawn) | 3.63
COP(=O)(OC)C(OC(=O)COc1ccc(Cl)cc1Cl)c1cccs1 (stereo not drawn) | 0.282
COP(=O)(OC)C(C)OC(=O)COc1ccc(Cl)cc1 (stereo not drawn) | 0.427

SMILES | IC50 [µM]
COP(=O)(OC)C(C)OC(=O)COc1ccc(F)cc1 (stereo not drawn) | 1.51
COP(=O)(OC)C(OC(=O)COc1cc(C)ccc1Cl)c1ccccc1 (stereo not drawn) | 72.4
COP(=O)(OC)C(OC(=O)COc1ccc(F)cc1)c1cccs1 (stereo not drawn) | 2.63
COP(=O)(OC)C(C)OC(=O)COc1ccc(Cl)c(C)c1 (stereo not drawn) | 2.95
COP(=O)(OC)C(OC(=O)COc1ccc(Cl)cc1C)C(Cl)(Cl)Cl (stereo not drawn) | 0.398
COP(=O)(OC)C(OC(=O)COc1ccc(F)cc1)c1ccccc1 (stereo not drawn) | 1.51
COP(=O)(OC)C(C)OC(=O)COc1cc(C)ccc1Cl (stereo not drawn) | 49
COP(=O)(OC)C(C)OC(=O)COc1cccc(Cl)c1Cl (stereo not drawn) | 209
COP(=O)(OC)C(OC(=O)COc1cccc(Cl)c1Cl)C(Cl)(Cl)Cl (stereo not drawn) | 70.8
COP(=O)(OC)C(OC(=O)COc1ccc(Cl)c(C)c1)C(Cl)(Cl)Cl (stereo not drawn) | 3.47
COP(=O)(O)C(OC(=O)COc1ccc(Cl)cc1Cl)c1ccc(Cl)c(Cl)c1 (stereo not drawn) | 0.891
COP(=O)(O)C(OC(=O)COc1ccc(Cl)cc1Cl)c1ccc(C)cc1 (stereo not drawn) | 1.35
COP(=O)(OC)C(C)OC(=O)COc1cccc(F)c1 (stereo not drawn) | 112
COP(=O)(OC)C(OC(=O)COc1ccc(F)cc1)c1ccco1 (stereo not drawn) | 1.82
COP(=O)(O)C(OC(=O)COc1ccc(Cl)cc1Cl)c1ccc(Cl)cc1 (stereo not drawn) | 1.32
COc1ccc(C(OC(=O)COc2ccc(Cl)cc2Cl)P(=O)(O)OC)cc1 (stereo not drawn) | 0.955
COP(=O)(OC)C(OC(=O)COc1cc(C)ccc1Cl)c1ccco1 (stereo not drawn) | 87.1
COP(=O)(OC)C(OC(=O)COc1ccc(F)cc1)C(Cl)(Cl)Cl (stereo not drawn) | 1.17
COP(=O)(OC)C(OC(=O)COc1cccc(Cl)c1Cl)c1cccs1 (stereo not drawn) | 589
COP(=O)(O)C(OC(=O)COc1ccc(Cl)cc1Cl)c1ccco1 (stereo not drawn) | 0.447

SMILES | IC50 [µM]
COP(=O)(O)C(OC(=O)COc1ccc(Cl)cc1Cl)c1ccccc1Cl (stereo not drawn) | 0.912
COP(=O)(OC)C(OC(=O)COc1ccc(Cl)cc1)c1ccco1 (stereo not drawn) | 0.646
COP(=O)(O)C(OC(=O)COc1ccc(Cl)cc1Cl)c1ccccn1 (stereo not drawn) | 0.575
COP(=O)(OC)C(OC(=O)COc1ccc(Cl)cc1C)c1ccccc1 (stereo not drawn) | 0.355
COP(=O)(OC)C(OC(=O)COc1cccc(F)c1)c1cccs1 (stereo not drawn) | 126
COP(=O)(OC)C(OC(=O)COc1c(Cl)cccc1Cl)c1cccs1 (stereo not drawn) | 178
COP(=O)(O)C(OC(=O)COc1ccc(Cl)cc1Cl)c1ccccc1 (stereo not drawn) | 0.955
COP(=O)(OC)C(OC(=O)COc1cccc(C(F)(F)F)c1)c1ccc(C)cc1 (stereo not drawn) | 7.41
COP(=O)(OC)C(OC(=O)COc1cccc(C(F)(F)F)c1)c1ccc(Cl)cc1 (stereo not drawn) | 6.92
COP(=O)(OC)C(C)OC(=O)COc1ccc(Cl)cc1C (stereo not drawn) | 0.437
COP(=O)(OC)C(OC(=O)COc1ccc(Cl)cc1C)c1ccco1 (stereo not drawn) | 3.8
COP(=O)(OC)C(OC(=O)COc1ccc(Cl)cc1Cl)c1ccco1 (stereo not drawn) | 0.339
COP(=O)(OC)C(OC(=O)COc1ccc(Cl)cc1)c1cccs1 (stereo not drawn) | 0.575
COP(=O)(OC)C(OC(=O)COc1cccc(F)c1)C(Cl)(Cl)Cl (stereo not drawn) | 83.2
COP(=O)(OC)C(OC(=O)COc1cccc(C(F)(F)F)c1)c1ccccc1Cl (stereo not drawn) | 7.94
COP(=O)(OC)C(OC(=O)COc1c(Cl)cccc1Cl)C(Cl)(Cl)Cl (stereo not drawn) | 115
COP(=O)(OC)C(OC(=O)COc1cccc(C(F)(F)F)c1)c1ccc(Cl)c(Cl)c1 (stereo not drawn) | 8.32
COP(=O)(O)C(OC(=O)COc1ccc(Cl)cc1Cl)c1ccc(F)cc1 (stereo not drawn) | 0.776
